Results reported in publication PMC3995353 (Biopolymers, 2014).

Test system: Chinese Hamster Ovary (CHO) cells
Assay: Cytotoxicity, MTT assay in CHO cells
Format: cell-based
Details: 5 μM, 48 hours
In short: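 CHO cells seeded in 96-well plates, test compound added at concentrations up to 20 μM, then 48 h at 37°C, 5% CO2, humidified (cells adhere during incubation). MTT (50 μg/well) added for 6 h. Formazan dissolved in acidified isopropanol (90% isopropanol:10% Triton X-100:0.4% HCl), OD read at 550 nm as relative viability. Mean ± standard error, ≥3 experiments.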

Substance: Melittin
- cell viability (positive control): complete loss of cell viability
